According to ChEMBL document CHEMBL4052621, “Identification of new anti-inflammatory agents based on nitrosporeusine natural products of marine origin” (Eur J Med Chem, 2017):
pIC50: −log10 of the molar value. The source made the active and inactive calls. No cut-off for these calls is given here.

Assays:
[1] = test system: RAW264.7; experiment: Cytotoxicity against mouse RAW264.7 cells assessed as decrease in cell viability after 24 hrs by MTT assay; type: cell-based; conditions: RAW264.7, 24 h
Procedure, shortened: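 RAW264.7 macrophage viability after compound exposure was measured by MTT assay. IC50 (µM) was calculated and reported with a 95% confidence interval.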

[2] = test system: RAW264.7; experiment: Antiinflammatory activity in mouse RAW264.7 cells assessed as inhibition of LPS-induced NO production after 24 hrs by Griess assay; type: functional, cell-based; conditions: for pIC50: RAW264.7, 24 h
Procedure, shortened: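 LPS-stimulated RAW264.7 cells were co-treated with compound. Nitrite, a stable NO metabolite, was measured in culture medium with Griess reagent. IC50 (µM) was reported with a 95% confidence interval.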

[3] = test system: RAW264.7; experiment: Selectivity index, ratio IC50 for cytotoxicity against mouse RAW264.7 cells to IC50 for antiinflammatory activity in mouse RAW264.7 cells; type: functional
Procedure, shortened: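 Ratio A/B in RAW 264.7 cells. A is the cytotoxicity IC50 from the MTT assay. B is the IC50 for inhibiting NO production in LPS-stimulated cells, with nitrite in the culture medium measured by Griess reagent. Both IC50s are reported with 95% confidence intervals.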

SMILES | pIC50 [1] | pIC50 [2] | Ratio IC50 [3] | inhibition [2]
O=C(Cc1ccccc1)SC12CCC=C1C(=O)NC2=O (stereo not drawn) | 4.03 | 4.51 | 3.042 | –
CC(=O)SC12CCC=C1C(=O)NC2=O (stereo not drawn) | 3.73 | 4.69 | 9 | –
CC(=O)O[C@H]1CC[C@]2(SC(=O)c3ccc(F)cc3)C(=O)NC(=O)[C@H]12 | – | – | – | Active
CC(=O)S[C@]12CC[C@H](O)[C@H]1C(=O)NC2=O (relative stereo) | 3.07 | 3.08 | 1.029 | –
O=C(S[C@]12CC[C@H](O)[C@H]1C(=O)NC2=O)c1ccccc1 (relative stereo) | 1.77 | 4.19 | 261.7025 | –
O=C(S[C@]12CC[C@H](O)[C@H]1C(=O)NC2=O)c1ccccc1Cl (relative stereo) | 3.14 | 3.75 | 4.022 | –
O=C(S[C@]12CCC[C@H]1C(=O)NC2=O)c1ccccc1Cl (relative stereo) | 3.08 | 4.22 | 13.95 | –
CC(=O)O[C@H]1CCC2=C1C(=O)NC2=O | 3.89 | 3.06 | 0.1477 | –
O=C1NC(=O)C2=C1CC[C@@H]2O | 3.66 | 4.02 | 2.26 | –
CC(=O)S[C@]12CCC[C@H]1C(=O)NC2=O (relative stereo) | 3.17 | 4.23 | 11.39 | –
O=C(Cc1ccccc1)S[C@]12CCC[C@H]1C(=O)NC2=O (relative stereo) | 3.37 | 4.24 | 7.48 | –
O=C(Cc1ccccc1)SC1CC[C@]2(SC(=O)Cc3ccccc3)C(=O)NC(=O)[C@H]12 (stereo partly drawn) | 3.15 | 4.24 | 12.36 | –
O=C(S[C@@]12CC[C@H](O)[C@@H]1C(=O)NC2=O)c1ccccc1Cl (relative stereo) | 3.18 | – | 5.245 | –
CC(=O)OC1CC[C@]2(SC(=O)c3ccccc3)C(=O)NC(=O)[C@H]12 (stereo partly drawn) | 2.72 | 4.19 | 29.74 | –
CC(=O)OC1CC[C@]2(SC(=O)Cc3ccccc3)C(=O)NC(=O)[C@H]12 (stereo partly drawn) | 2.79 | 4.17 | 23.57 | –
O=C(S[C@]12CC[C@H](O)[C@H]1C(=O)NC2=O)c1ccc(F)cc1 (relative stereo) | 3.32 | 3.50 | 1.49 | –
CC(=O)OC1CC[C@]2(SC(=O)c3ccccc3Cl)C(=O)NC(=O)[C@H]12 (stereo partly drawn) | 2.04 | 3.99 | 89.51 | –
O=C(S[C@@]12CC[C@@H](O)[C@@H]1C(=O)NC2=O)c1ccc(O)cc1 | 2.54 | 3.90 | 22.99 | –
O=C1NC(=O)C2=C1CC[C@H]2O | 3.50 | 3.92 | 2.631 | –
CC(=O)O[C@@H]1CC[C@]2(SC(=O)c3ccc(F)cc3)C(=O)NC(=O)[C@H]12 | – | – | – | Active
O=C(SC1CC[C@]2(SC(=O)c3ccc(F)cc3)C(=O)NC(=O)[C@H]12)c1ccc(F)cc1 (stereo partly drawn) | 3.68 | 4.01 | 2.142 | –
CC(=O)O[C@@H]1CC[C@@]2(SC(=O)c3ccc(F)cc3)C(=O)NC(=O)[C@@H]12 | – | – | – | Active
O=C(SC12CCC(O)C1C(=O)NC2=O)c1ccc(O)cc1 (racemic) | 3.36 | 3.65 | 1.925 | –
O=C1NC(=O)C2=C1CCC2SC(=O)c1cccs1 (stereo not drawn) | 4.57 | 4.19 | 0.4108 | –
O=C(S[C@@]12CC[C@H](O)[C@@H]1C(=O)NC2=O)c1ccccc1 (relative stereo) | 3.32 | 4.14 | 6.622 | –
O=C(Cc1ccccc1)S[C@@]12CC[C@H](O)[C@@H]1C(=O)NC2=O (relative stereo) | 3.08 | 3.88 | 6.322 | –
CC(=O)S[C@@]12CC[C@H](O)[C@@H]1C(=O)NC2=O (relative stereo) | 3.25 | 3.83 | 3.7762 | –
O=C(Cc1ccccc1)S[C@]12CC[C@H](O)[C@H]1C(=O)NC2=O (relative stereo) | 3.11 | 3.85 | 5.418 | –
O=C(S[C@]12CCC[C@H]1C(=O)NC2=O)c1ccc(F)cc1 (relative stereo) | 3.42 | 3.41 | 0.9841 | –
O=C(S[C@]12CC[C@@H](O)[C@H]1C(=O)NC2=O)c1ccc(O)cc1 | 3.21 | 4.38 | 14.67 | –
